# Several values for one entry are separate records, joined by “and”; a condition that tells them apart may be missing. Equal values may be shown once.
# What was measured:
# [1] = Cytotoxicity against mouse bone marrow cell by CFU-GM assay; type: cell-based
# How it was run: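 CFU-GM colony assay on normal human bone marrow (thawed) or mouse femoral marrow (freshly extracted). Human colonies scored after 16-18 days. IC₅₀ taken from triplicate assays.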
# [2] = tested on: A-375; assay: Cytotoxicity against human A375 cells after 72 hrs by alamar blue assay; type: functional, cell-based; details: A-375, 72 h
# How it was run: (§1)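 Cells seeded at 4 × 10³ per well and grown 24 h. Compounds dissolved in DMSO and diluted in medium to final concentrations, then incubated 72 h at 37 °C, 5% CO₂. Viable cells read by AlamarBlue; IC₅₀ taken as the concentration giving 50% growth inhibition.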
# [3] = Cmax in CD-1 mouse plasma at 50 mg/kg, ip by LC/MS/MS analysis; type: ADME, organism-based; design: dose 50 mg/kg, route intraperitoneal
# How it was run: (§2)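 CD-1 mice (~25 g) given 50 mg/kg ip in 5% DMSO/5% Tween 80 in water; three mice per time point, sampled up to 480 min. Blood taken by cardiac puncture into EDTA, then whole brain excised and homogenized in water. Proteins precipitated with ice-cold acetonitrile containing propranolol internal standard; supernatant analysed by HPLC/MS/MS.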
# [4] = Cytotoxicity against human MESSA cells after 72 hrs by alamar blue assay; type: functional, cell-based; details: MES-SA; how it was run: as §1
# [5] = Half life in CD-1 mouse plasma at 50 mg/kg, ip by LC/MS/MS analysis; type: ADME, organism-based; design: dose 50 mg/kg, route intraperitoneal; how it was run: as §2
# [6] = AUC in CD-1 mouse plasma at 50 mg/kg, ip by LC/MS/MS analysis; type: ADME, organism-based; design: dose 50 mg/kg, route intraperitoneal; how it was run: as §2
# [7] = tested on: PC-3; assay: Cytotoxicity against human PC3 cells after 72 hrs by alamar blue assay; type: functional, cell-based; details: PC-3, 72 h; how it was run: as §1
# [8] = tested on: SK-MEL-2; assay: Cytotoxicity against human SK-MEL-2 cells after 72 hrs by alamar blue assay; type: functional, cell-based; details: SK-MEL-2, 72 h; how it was run: as §1
# [9] = tested on: NCI-H69; assay: Cytotoxicity against human H69 cells after 72 hrs by alamar blue assay; type: functional, cell-based; details: NCI-H69, 72 h; how it was run: as §1
# [10] = tested on: HT-29; assay: Antitumor activity against human HT-29 cells xenografted in nu/nu mouse assessed as tumor growth inhibition at 40 mg/kg, […]; type: functional; design: scale not given: the % may be the effect or the level left; details: route oral
# [11] = tested on: NCI-H460; assay: Ratio IC50 for human H460 cells after 72 hrs in presence of 40 mg/ml HSA to IC50 for human H460 cells after 72 hrs; type: functional
# How it was run: (§3)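 H460 cells seeded at 4 × 10³ per well and grown 24 h. Compounds then cocultured with cells for 72 h at 37 °C, with or without 40 mg/mL human serum albumin. Viability read by AlamarBlue; IC₅₀ = 50% growth inhibition. Ratio compares the IC₅₀ with HSA to the IC₅₀ without.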
# [12] = tested on: PC-3; assay: Antitumor activity against human PC3 cells xenografted in nu/nu mouse assessed as tumor growth inhibition at 40 mg/kg, po QD for 5 days followed by 2 days without treatment for 2 weeks; type: functional; design: scale not given: the % may be the effect or the level left
# How it was run: (§4)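 Female nude (nu/nu) mice (males for prostate model) implanted sc in the flank with tumor cells (1 × 10⁶ for H460). Dosing began at 100-150 mm³, 10 mice/group. Oral gavage in 5% DMSO/5% Tween 80/1% CMC in water, 5 days on/2 off per cycle, 2 or 4 cycles. Volume = length×width²/2, measured twice weekly. TGI = (1 − ΔT/ΔC)×100; TGD = extra days to reach 500 mm³ versus control.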
# [13] = Cytotoxicity against human bone marrow cell by CFU-GM assay; type: cell-based
# [14] = tested on: DU-145; assay: Cytotoxicity against human DU145 cells after 72 hrs by alamar blue assay; type: functional, cell-based; details: DU-145, 72 h; how it was run: as §1
# [15] = Tmax in CD-1 mouse plasma at 50 mg/kg, ip by LC/MS/MS analysis; type: ADME, organism-based; design: dose 50 mg/kg, route intraperitoneal; how it was run: as §2
# [16] = Ratio of IC50 for mouse bone marrow cell to IC50 for human bone marrow cell; type: cell-based; details: bone marrow cells
# How it was run: (§5)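 CFU-GM colony assay in triplicate at 2 × 10⁴ cells per culture, using thawed normal human bone marrow or fresh mouse femoral marrow. Colonies were scored after 16-18 days. The IC50 or IC90 from each species gave the mouse/human ratio.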
# [17] = Cytotoxicity against human MES-SA/Dx5 cells overexpressing MDR1 after 72 hrs by alamar blue assay; type: functional, cell-based; details: MES-SA/Dx5, 72 h; how it was run: as §1
# [18] = Tmax in CD-1 mouse brain at 50 mg/kg, ip by LC/MS/MS analysis; type: ADME, organism-based; design: dose 50 mg/kg, route intraperitoneal; how it was run: as §2
# [19] = tested on: PC-3; assay: Antitumor activity against human PC3 cells xenografted in nu/nu mouse assessed as tumor growth delay at 40 mg/kg, po QD for 5 days followed by 2 days without treatment for 2 weeks; type: functional; how it was run: as §4
# [20] = tested on: HT-29; assay: Antitumor activity against human HT-29 cells xenografted in nu/nu mouse assessed as tumor growth delay at 40 mg/kg, […]; type: functional; details: route oral
# [21] = tested on: NCI-H460; assay: Cytotoxicity against human H460 cells after 72 hrs by alamar blue assay in presence of 40 mg/ml HSA; type: functional, cell-based; details: NCI-H460, 72 h; how it was run: as §3
# [22] = tested on: NCI-H460; assay: Antitumor activity against human H460 cells xenografted in nu/nu mouse assessed as tumor growth inhibition at 40 mg/kg, po QD for 5 days followed by 2days without treatment for 2 weeks; type: functional; design: scale not given: the % may be the effect or the level left; how it was run: as §4
# [23] = tested on: HT-29; assay: Cytotoxicity against human HT-29 cells after 72 hrs by alamar blue assay; type: functional, cell-based; details: HT-29, 72 h; how it was run: as §1
# [24] = AUC in CD-1 mouse brain at 50 mg/kg, ip by LC/MS/MS analysis; type: ADME, organism-based; design: dose 50 mg/kg, route intraperitoneal; how it was run: as §2
# [25] = tested on: Mus musculus; assay: Toxicity in nu/nu mouse assessed as body weight loss at 40 mg/kg, po QD for 5 days followed by 2 days without treatment for 2 weeks; type: organism-based; design: dose 40 mg/kg, route oral; details: in vivo
# How it was run: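 Female nude (nu/nu) mice (males for prostate model) bearing sc xenografts, dosing started at 100-150 mm³, 10/group. Oral gavage in 5% DMSO/5% Tween 80/1% CMC in water, QD 5 days on/2 off per cycle, 2 or 4 cycles. Body weight recorded twice weekly; maximum loss reported.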
# [26] = tested on: Mus musculus; assay: Toxicity in nu/nu mouse assessed as body weight loss at 40 mg/kg, po QD for 5 days followed by 4 days without treatment for 2 weeks; type: organism-based; design: dose 40 mg/kg, route oral; details: in vivo
# [27] = tested on: Malme-3M; assay: Cytotoxicity against human MALME-3M cells after 72 hrs by alamar blue assay; type: functional, cell-based; how it was run: as §1
# [28] = Half life in CD-1 mouse brain at 50 mg/kg, ip by LC/MS/MS analysis; type: ADME, organism-based; design: dose 50 mg/kg, route intraperitoneal; how it was run: as §2
# [29] = Resistance ratio of IC50 for human MES-SA/Dx5 cells overexpressing MDR1 after 72 hrs to IC50 for human MESSA cells after 72 hrs; type: functional
# How it was run: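 Cytotoxicity compared in MDR1-overexpressing lines and their parental wild-type lines. 72 h exposure at 37 °C, viability by AlamarBlue, IC₅₀ at 50% growth inhibition. Resistance ratio = IC₅₀ in overexpressing line / IC₅₀ in parental line.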
# [30] = tested on: NCI-H460; assay: Antitumor activity against human H460 cells xenografted in nu/nu mouse assessed as tumor growth delay at 40 mg/kg, po QD for 5 days followed by 2days without treatment for 2 weeks; type: functional; how it was run: as §4
# [31] = Resistance ratio of IC50 for human H69AR cells overexpressing MRP1 after 72 hrs s to IC50 for human H69 cells after 72 hrs
# [32] = tested on: NCI-H460; assay: Cytotoxicity against human H460 cells after 72 hrs by alamar blue assay; type: functional, cell-based; how it was run: as §1
# [33] = tested on: IGROV-1; assay: Cytotoxicity against human IGROV1 cells after 72 hrs by alamar blue assay; type: functional, cell-based; details: IGROV-1, 72 h; how it was run: as §1
# [34] = tested on: H69AR; assay: Cytotoxicity against human H69AR cells overexpressing MRP1 after 72 hrs by alamar blue assay
# [35] = tested on: LNCaP; assay: Cytotoxicity against human LNCAP cells after 72 hrs by alamar blue assay; type: functional, cell-based; how it was run: as §1
# [36] = Ratio of drug level in brain to plasma in CD-1 mouse at 50 mg/kg, ip; type: ADME, organism-based; design: dose 50 mg/kg, route intraperitoneal; how it was run: as §2
# [37] = Cmax in CD-1 mouse brain at 50 mg/kg, ip by LC/MS/MS analysis; type: ADME, organism-based; design: dose 50 mg/kg, route intraperitoneal; how it was run: as §2
# [38] = Ratio of IC90 for mouse bone marrow cell to IC90 for human bone marrow cell; type: ADME, cell-based; details: bone marrow cells; how it was run: as §5
compound,measurement,setting,value
CCc1c2c(nc3ccccc13)-c1c(N)c3c(c(=O)n1C2)COC(=O)[C@]3(O)CC,IC50,[1],110 nM
same,IC50,[2],7 nM
same,Cmax,[3],300 ng/mL
same,IC50,[4],4 nM
same,half-life,[5],4.17 h
same,AUC,[6],1070 ng·h/mL
same,IC50,[7],24 nM
same,IC50,[8],130 nM
same,IC50,[9],110 nM
same,Activity,[10],101%
same,Ratio,[11],10
same,Activity,[12],107%
same,IC50,"[13]; Homo sapiens, Bone marrow cell",620 nM
same,IC90,"[13]; human, bone marrow cells",4500 nM
same,IC50,[14],1200 nM
same,Tmax,[15],1 h
same,selectivity ratio,[16],6
same,IC50,[17],12 nM
same,Tmax,[18],1 h
same,Time,[19],45 days
same,Time,[20],30 days
same,IC50,[21],120 nM
same,Activity,[22],84%
same,IC50,[23],300 nM
same,AUC,[24],750 ng·h/mL
same,Activity,[25],4%
same,Activity,[26],3% and 8%
same,IC50,[27],1200 nM
same,half-life,[28],4 h
same,Ratio,[29],3
same,Time,[30],14 days
same,Ratio,[31],2.2
same,IC50,"[32]; Homo sapiens, NCI-H460, 72 h",7 nM
same,IC50,[32]; nci-h460,12 nM
same,IC50,[33],20 nM
same,IC50,[34],240 nM
same,IC50,[35],120 nM
same,Kp,[36],70
same,Cmax,[37],300 ng/mL
same,selectivity ratio,[38],650

# — ChEMBL document CHEMBL1687926, “14-Aminocamptothecins: their synthesis, preclinical activity, and potential use for cancer treatment” (J Med Chem, 2011)
